From ChEMBL document CHEMBL2417436, “Synthesis and biological effects of novel 2-amino-3-(4-chlorobenzoyl)-4-substituted thiophenes as allosteric enhancers of the A1 adenosine receptor” (Eur J Med Chem, 2013)

What was measured:
[1] = molecular target: T1, Adenosine receptor A1 (Homo sapiens) (UniProt P30542); assay: Allosteric enhancement of human adenosine A1 receptor expressed in CHO cells assessed as increase of CCPA Ki at 10 uM after 90 mins by [3H]DPCPX radioligand binding assay; assay type: cell-based
T1 sequence (whole entry): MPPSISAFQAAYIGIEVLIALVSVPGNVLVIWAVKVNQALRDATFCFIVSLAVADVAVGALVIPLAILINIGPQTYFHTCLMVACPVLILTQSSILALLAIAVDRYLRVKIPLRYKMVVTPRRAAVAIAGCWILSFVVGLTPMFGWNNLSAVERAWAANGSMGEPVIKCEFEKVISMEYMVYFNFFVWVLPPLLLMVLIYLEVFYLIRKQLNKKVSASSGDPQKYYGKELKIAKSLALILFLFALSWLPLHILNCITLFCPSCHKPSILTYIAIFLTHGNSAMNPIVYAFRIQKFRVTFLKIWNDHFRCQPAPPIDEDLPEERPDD
In short: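 hA1CHO membranes (50 mM Tris-HCl, pH 7.4, adenosine deaminase-treated). [3H]DPCPX 1 nM competed by CCPA (0.01 nM–1 μM) with or without test compound at 10 μM. Triplicate, 90 min at 25 °C. Nonspecific binding taken with 1 μM DPCPX. Filtration, then scintillation counting. Ki by Cheng–Prusoff. Shift = Ki(CCPA)/Ki(CCPA+enhancer). Mean ± SEM, n=3.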

[2] = molecular target: T1, Adenosine receptor A1 (Homo sapiens); assay: Allosteric enhancement of human adenosine A1 receptor expressed in CHO cells assessed as increase of [3H]CCPA Bmax at 10 uM after 90 mins; assay type: cell-based
In short: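 Saturation of [3H]CCPA (0.05–20 nM) on hA1CHO membranes in 50 mM Tris-HCl, pH 7.4, with or without compound at final 10 μM. Triplicate, 25 °C, 90 min. Nonspecific binding defined with 1 μM R-PIA. Filter-bound radioactivity counted. KD and Bmax fitted by weighted nonlinear least squares; Bmax shift versus control. Mean ± SEM, n=3.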

[3] = molecular target: Adenosine receptor A2a (Homo sapiens) (UniProt P29274); assay: Displacement of [3H]ZM 241385 from human adenosine A2A receptor expressed in CHO cells at 10 uM after 60 mins by scintillation counting; assay type: cell-based
In short: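 hA2ACHO membranes in 50 mM Tris HCl, 10 mM MgCl2, pH 7.4, 4 °C for 60 min. [3H]ZM 241385 given as 1 nM in methods and 2 nM in table footnote. Compound at 10 μM from 100-fold DMSO stock, 1% DMSO final. Nonspecific binding with 1 μM ZM 241385. Filtration and scintillation counting. Percent inhibition of control specific binding, ±SEM, n=3.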

[4] = molecular target: T1, Adenosine receptor A1 (Homo sapiens); assay: Allosteric enhancement of human adenosine A1 receptor expressed in CHO cells assessed as inhibition of CCPA-induced cAMP production at 100 nM after 10 mins; assay type: functional, cell-based
In short: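 Intact hA1CHO cells (10⁶/mL) in phosphate buffer with adenosine deaminase 1.0 IU/mL and Ro 20-1724 0.5 mM, preincubated 10 min at 37 °C. Compound 100 nM plus CCPA 1 pM added for 10 min, then forskolin 1 μM for 5 min. Stopped with cold 6% TCA, ether-extracted. cAMP measured by [3H]-cAMP competition with adrenal binding protein (4 °C, 150 min). pmol/10⁶ cells, mean ± SEM of three.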

[5] = molecular target: T1, Adenosine receptor A1 (Homo sapiens); assay: Allosteric enhancement of human adenosine A1 receptor expressed in CHO cells assessed as inhibition of forskolin-induced cAMP production at 10 uM after 10 mins; assay type: functional, cell-based
In short: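 Whole hA1CHO cells (10⁶/mL) preincubated 10 min at 37 °C in phosphate buffer with adenosine deaminase (1.0 IU/mL) and Ro 20-1724 (0.5 mM). Compound alone at 10 μM for a further 10 min; forskolin 1 μM for 5 min. TCA stop, ether extraction, cAMP by [3H]-cAMP protein-binding competition assay. Expressed as pmol/10⁶ cells; mean ± SEM, three experiments.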

[6] = molecular target: T1, Adenosine receptor A1 (Homo sapiens); assay: Displacement of [3H]DPCPX from human adenosine A1 receptor expressed in CHO cells at 10 uM after 120 mins by scintillation counting
[7] = molecular target: T2, Adenosine receptor A3 (Homo sapiens) (UniProt P0DMS8); assay: Displacement of [3H]MRE-3008-F20 from human adenosine A3 receptor expressed in CHO cells at 10 uM after 120 mins by scintillation counting
T2 sequence (whole entry): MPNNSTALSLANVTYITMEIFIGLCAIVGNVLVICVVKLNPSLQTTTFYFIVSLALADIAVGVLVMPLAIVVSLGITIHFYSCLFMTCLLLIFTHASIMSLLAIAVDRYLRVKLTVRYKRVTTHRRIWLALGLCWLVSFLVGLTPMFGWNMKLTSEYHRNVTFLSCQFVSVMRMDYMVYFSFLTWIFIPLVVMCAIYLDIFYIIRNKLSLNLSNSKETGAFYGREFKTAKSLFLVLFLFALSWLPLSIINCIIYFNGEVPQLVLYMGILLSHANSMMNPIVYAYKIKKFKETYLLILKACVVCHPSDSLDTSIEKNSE

Adenosine receptor A2a (Homo sapiens), sequence (P29274 whole entry): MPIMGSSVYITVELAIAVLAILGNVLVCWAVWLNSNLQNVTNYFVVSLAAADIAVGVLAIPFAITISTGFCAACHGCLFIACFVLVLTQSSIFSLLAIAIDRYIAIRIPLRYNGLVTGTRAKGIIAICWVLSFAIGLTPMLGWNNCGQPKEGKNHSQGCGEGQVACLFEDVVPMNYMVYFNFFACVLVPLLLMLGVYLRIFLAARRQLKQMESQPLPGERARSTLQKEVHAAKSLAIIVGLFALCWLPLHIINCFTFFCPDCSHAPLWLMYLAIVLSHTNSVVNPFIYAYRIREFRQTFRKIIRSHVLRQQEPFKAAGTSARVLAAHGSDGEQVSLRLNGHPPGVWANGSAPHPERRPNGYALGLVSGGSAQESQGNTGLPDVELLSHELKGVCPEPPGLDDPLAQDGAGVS

Structure (SMILES)	fold change (FC) [1]	fold change (FC) [2]	inhibition [3]	inhibition [4]	inhibition [5]	inhibition [6]	inhibition [7]
CCN(CC)Cc1c(-c2ccccc2)sc(N)c1C(=O)c1ccc(Cl)cc1	2.4	2.8	5%	27%	25%	1%	9%
CN(Cc1c(-c2ccccc2)sc(N)c1C(=O)c1ccc(Cl)cc1)C(C)(C)C	1.3	1.3	1%	13%	10%	5%	10%
Cn1c2c(c3ccccc31)CN(Cc1csc(N)c1C(=O)c1ccc(Cl)cc1)CC2	2.9	3.1	1%	27%	28%	2%	2%
CC(C)N(Cc1c(Br)sc(N)c1C(=O)c1ccc(Cl)cc1)C(C)C	1.4	1.5	1%	14%	12%	1%	3%
Cc1ccc(OCc2csc(N)c2C(=O)c2ccc(Cl)cc2)cc1	1.4	1.3	1%	16%	11%	5%	11%
COc1ccc2c(c1)cc1n2CCN(Cc2csc(N)c2C(=O)c2ccc(Cl)cc2)C1	3.7	4.8	0%	41%	43%	1%	6%
Nc1scc(COc2ccccc2)c1C(=O)c1ccc(Cl)cc1	1.2	1.3	0%	11%	9%	1%	2%
Nc1scc(CN2CCc3[nH]c4ccccc4c3C2)c1C(=O)c1ccc(Cl)cc1	1	1	1%	11%	3%	0%	1%
Cc1ccc2c(c1)CC1CN(Cc3csc(N)c3C(=O)c3ccc(Cl)cc3)CCN21 (stereo unspecified)	1	1	0%	13%	3%	6%	7%
CCN(CC)Cc1csc(N)c1C(=O)c1ccc(Cl)cc1	1	1	1%	12%	5%	0%	2%
Nc1scc(CN2CCN3c4ccc(Cl)cc4CC3C2)c1C(=O)c1ccc(Cl)cc1 (stereo unspecified)	1.1	1.2	4%	11%	7%	1%	1%
CN(Cc1csc(N)c1C(=O)c1ccc(Cl)cc1)c1ccccc1	2.2	2.4	1%	16%	18%	1%	9%
CN(Cc1csc(N)c1C(=O)c1ccc(Cl)cc1)c1ccc(Cl)cc1	2.2	2.5	0%	21%	22%	8%	12%
CC(C)N(Cc1c(-c2ccccc2)sc(N)c1C(=O)c1ccc(Cl)cc1)C(C)C	1.3	1.2	6%	12%	9%	5%	11%
Nc1scc(CN2CCC3(CC2)Oc2cccc(F)c2O3)c1C(=O)c1ccc(Cl)cc1	6.3	6.5	1%	52%	56%	1%	7%
Cc1cccc2c1OC1(CCN(Cc3csc(N)c3C(=O)c3ccc(Cl)cc3)CC1)O2	4.9	5	1%	47%	46%	2%	5%
Nc1sc(-c2ccccc2)c(CN(C2CCCCC2)C2CCCCC2)c1C(=O)c1ccc(Cl)cc1	3.2	3.5	1%	28%	31%	6%	7%
CC(C)N(Cc1csc(N)c1C(=O)c1ccc(Cl)cc1)C(C)C	1	1	0%	14%	4%	1%	3%
Cc1sc(N)c(C(=O)c2cccc(C(F)(F)F)c2)c1C	1.6	1.3	0%	20%	18%	0%	
Nc1scc(CN2CCn3c(cc4ccccc43)C2)c1C(=O)c1ccc(Cl)cc1	6.6	7.5	0%	62%	66%	3%	3%
Nc1scc(CSc2ccccc2)c1C(=O)c1ccc(Cl)cc1	2	2.2	1%	21%	18%	1%	5%
Nc1scc(CN2CCn3c(cc4cc(Cl)ccc43)C2)c1C(=O)c1ccc(Cl)cc1	6.9	7.4	0%	60%	64%	4%	4%
CCCN(CCC)Cc1c(-c2ccccc2)sc(N)c1C(=O)c1ccc(Cl)cc1	2.5	3.1	1%	29%	28%	1%	11%
CCN(Cc1csc(N)c1C(=O)c1ccc(Cl)cc1)c1ccccc1	1.9	2.3	0%	18%	19%	0%	11%
Nc1sc(-c2ccccc2)c(CN2CCCCC2)c1C(=O)c1ccc(Cl)cc1	2.7	2.9	1%	22%	24%	1%	7%
Nc1scc(CN2CCc3ccccc3C2)c1C(=O)c1ccc(Cl)cc1	4.1	4.6	3%	43%	41%	0%	1%
